Test results reported in ChEMBL document CHEMBL5030531, “Synthetic Glycolipids as Molecular Vaccine Adjuvants: Mechanism of Action in Human Cells and In Vivo Activity” (J Med Chem, 2021).
Active and inactive are the calls of the source. The calls are words filed in the database; no cut-off is given here.

Columns and labels:
[1] = target: Myeloid differentiation primary response protein MyD88 (Homo sapiens) (UniProt Q99836); test: Activation of MyD88 dependent pathway in human THP-1 derived macrophages assessed as increase in IL-1 beta secretion at 10 to 25 uM measured after 18 hrs by ELISA; conditions: Macrophage, filed as activator, dose 10-25 µM
Procedure, shortened: (§1)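 THP-1 cells differentiated with PMA 25 ng/mL for 72 h, then rested 24 h in fresh medium before stimulation with compound (range 0.1–1 to 10–25 μM) in RPMI/10% FBS for 18 h. S-LPS and MPLA used as references. TNFα, IL-1β, IL-6 in supernatants quantified by sandwich ELISA at 450 nm (570 nm correction).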

[2] = tested on: Macrophage; test: Induction of IL-1beta production in human THP-1 derived macrophages assessed as secretion of IL-1beta mature form in supernatant at 20 uM measured up to 18 hrs by ELISA; format: functional, tissue-based; conditions: time hrs <=18
Procedure, shortened: (§2)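 Differentiated THP-1 macrophages treated with compound at 20 μM (S-LPS, R-LPS 100 ng/mL; MPLA 1 μg/mL) for 3, 6 and 18 h. IL-1β measured by ELISA in both cell lysates and supernatants; n = 3, one-way ANOVA versus untreated.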

[3] = target: T1, Toll-like receptor 4/MD-2 (Homo sapiens) (UniProt O00206+Q9Y6Y9); test: Binding affinity to NTA sensor chip immobilized recombinant human TLR4/MD2 assessed as maximum response by surface plasmon resonance analysis; format: protein-complex assay; conditions: filed as agonist
Procedure, shortened: (§3)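 Recombinant human TLR4/MD2 complex (20 μg/mL in 10 mM sodium acetate pH 4.0) amine-coupled to NTA chip after NiCl2 and EDC/NHS activation, ethanolamine-blocked. Analytes sonicated 15 min and diluted in PBS-P+ with 5% DMSO, injected over the series 4.34–69.50 μM or 5.34–85.50 μM. Regeneration 50 mM NaOH. Kinetics fitted to 1:1 model after solvent correction.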

[4] = target: NACHT, LRR and PYD domains-containing protein 3 (Homo sapiens) (UniProt Q96P20); test: Activation of NLRP3 inflammasome in human THP-1 derived macrophages assessed as increase in IL-1beta maturation and release at 20 uM measured after 6 hrs by ELISA; format: tissue-based; conditions: Macrophage, filed as activator
Procedure, shortened: (§4)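 After 6 h of compound at 20 μM, differentiated THP-1 macrophage lysates were immunoblotted for pro-caspase-1 and pro-IL-1β. Methanol/chloroform-precipitated supernatants were probed for cleaved caspase-1 and cleaved IL-1β (Asp116), with chemiluminescent detection. Released IL-1β was also measured by ELISA.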

[5] = target: Myeloid differentiation primary response protein MyD88 (Homo sapiens) (UniProt Q99836); test: Activation of MyD88 dependent pathway in human THP-1 derived macrophages assessed as increase in NF-kappaB p65 phosphorylation at 10 uM measured after 1 hr by immunoblotting analysis; format: tissue-based; conditions: Macrophage, filed as activator
Procedure, shortened: (§5)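 PMA-differentiated THP-1 macrophages treated with compound at 10 μM (S-LPS 100 ng/mL, MPLA 1 μg/mL as references) and harvested at set times. RIPA lysates with protease/phosphatase inhibitors separated by SDS-PAGE, transferred to PVDF and probed for phospho-p65 (Ser536) and phospho-p38 (Thr180/Tyr182) with β-actin as loading control. Detection by chemiluminescence, densitometry; representative of at least two experiments.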

[6] = target: Myeloid differentiation primary response protein MyD88 (Homo sapiens) (UniProt Q99836); test: Activation of MyD88 dependent pathway in human THP-1 derived macrophages assessed as increase in IL-6 secretion at 10 to 25 uM measured after 18 hrs by ELISA; conditions: Macrophage, filed as activator, dose 10-25 µM; procedure, shortened: as §1
[7] = Toxicity in C57BL/6 […] assessed as effect on body weight at 10 ug measured daily for 7 days; conditions: mouse, in vivo, 168 h; dose 10 µg, time 7 day
Procedure, shortened: (§6)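 Six-week-old female C57BL/6 mice were injected subcutaneously in the flank with 10 μg adjuvant in 50 μL PBS. Mice were monitored and weighed daily for 7 days, with injection-site response and alertness noted. Group size is n = 3 per treatment in the methods and n = 4 in the figure legend.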

[8] = target: Toll-like receptor 4 (Homo sapiens) (UniProt O00206); test: Antagonist activity at human TLR4 in LPS-stimulated HEK-Blue hTLR4 cells assessed as inhibition of LPS-induced SEAP production at 0.1 to 25 uM incubated for 18 hrs by QUANTI-blue assay; conditions: dose 0.1-25 µM
[9] = target: Myeloid differentiation primary response protein MyD88 (Homo sapiens) (UniProt Q99836); test: Activation of MyD88 dependent pathway in human THP-1 derived macrophages assessed as increase in TNF alpha secretion at 10 to 25 uM measured after 18 hrs by ELISA; conditions: Macrophage, filed as activator, dose 10-25 µM; procedure, shortened: as §1
[10] = tested on: Macrophage; test: Activation of TRIF dependent pathway in human THP-1 derived macrophages assessed as STAT1 phosphorylation at 10 uM pretreated with anti-IFNAR2 antibody for 1 hr followed by compound addition and measured after 3 hrs by immunoblotting analysis; conditions: filed as activator
[11] = target: Myeloid differentiation primary response protein MyD88 (Homo sapiens) (UniProt Q99836); test: Activation of MyD88 dependent pathway in human THP-1 derived macrophages assessed as increase in MAPK p38 phosphorylation at 10 uM measured after 1 hr by immunoblotting analysis; format: tissue-based; conditions: Macrophage, filed as activator; procedure, shortened: as §5
[12] = tested on: Macrophage; test: Activation of TRIF dependent pathway in human THP-1 derived macrophages assessed as increase in RSAD2 expression measured after 6 hrs; format: tissue-based; conditions: filed as activator
Procedure, shortened: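 RSAD2 mRNA in differentiated THP-1 macrophages after compound at 10 μM, measured by RT-qPCR (annealing 60 °C) with β-actin housekeeping gene. Expressed as ΔΔCt fold change versus untreated cells; n = 3, Wilcoxon test.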

[13] = tested on: HEK-Blue hTLR4; test: Activation of AP-1 in LPS-stimulated HEK-Blue hTLR4 cells assessed as increase in release of SEAP reporter protein level incubated for 18 hrs by QUANTI-blue assay; format: cell-based; conditions: Homo sapiens, filed as activator
Procedure, shortened: (§7)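 HEK-Blue hTLR4 cells (HEK293 with CD14, TLR4, MD-2 and NF-κB/AP-1-driven SEAP) in DMEM/10% FBS, seeded overnight (37 °C, 5% CO2), washed, then exposed to compound 0.1–25 μM in fresh medium for 18 h. SEAP in supernatant read with QUANTI-Blue substrate (0.5–4 h, RT) at OD 630 nm. Normalized to 100 ng/mL S. minnesota smooth LPS; mean percentage of three independent experiments.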

[14] = target: Toll-like receptor 4 (Homo sapiens) (UniProt O00206); test: Activation of human TLR4 in IL-1beta stimulated HEK-Blue Null cells assessed as NF-kappaB activation at 0.1 to 25 uM incubated for 18 hrs by QUANTI- blue assay; format: tissue-based; conditions: dose 0.1-25 µM
Procedure, shortened: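 HEK-Blue Null cells, which carry the SEAP reporter but lack LPS receptors, were given compound (0.1–25 μM) for 18 h. SEAP was read by QUANTI-Blue at OD 630 nm and normalized to 100 ng/mL human IL-1β as positive control. Results are the mean percentage of three independent experiments.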

[15] = target: T1, Toll-like receptor 4/MD-2 (Homo sapiens); test: Binding affinity to NTA sensor chip immobilized recombinant human TLR4/MD2 assessed as association rate constant by surface plasmon resonance analysis; format: protein-complex assay; conditions: filed as agonist; procedure, shortened: as §3
[16] = target: NACHT, LRR and PYD domains-containing protein 3 (Homo sapiens) (UniProt Q96P20); test: Activation of NLRP3 inflammasome in human THP-1 derived macrophages assessed as increase in caspase-1 cleavage at 20 uM by immunoblotting analysis; format: tissue-based; conditions: Macrophage, filed as activator; procedure, shortened: as §4
[17] = tested on: Macrophage; test: Induction of IL-1beta production in human THP-1 derived macrophages assessed as accumulation of IL-1beta precursor in cell lysates at 20 uM measured up to 18 hrs by ELISA; format: functional, subcellular; conditions: time hrs <=18; procedure, shortened: as §2
[18] = tested on: Mus musculus; test: Immuno-adjuvant activity in C57BL/6 mouse assessed as increase in levels of anti-ova total IgG in sera at 10 ug administered subcutaneously on day 1 and as booster dose on day 22 in presence of ovalbumin and […] by ELISA; format: functional, organism-based; conditions: dose 10.0 µg
Procedure, shortened: (§8)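 Female C57BL/6 mice (n = 8) given 50 μL s.c. in the flank of 500 μg endotoxin-depleted OVA mixed with 10 μg adjuvant in PBS. Booster on opposite flank day 22; OVA-only control group. Tail-vein sera taken days 21 and 41, serially diluted 1:100–1:12 800 and assayed by ELISA on OVA-coated plates (4 μg/mL). Detection with HRP anti-mouse IgG, TMB, A450.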

[19] = target: Toll-like receptor 2 (Homo sapiens) (UniProt O60603); test: Agonist activity human TLR2 in PAM2CSK4 stimulated HEK-Blue hTLR2 cells at 0.1 to 25 uM incubated for 18 hrs by QUANTI-blue assay; format: cell-based; conditions: dose 0.1-25 µM
Procedure, shortened: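 HEK-Blue hTLR2 cells exposed 18 h to compound (0.1–25 μM); SEAP in supernatant by QUANTI-Blue at OD 630 nm. Values normalized to PAM2CSK4 (10 ng/mL, 18 h) and expressed as mean percentage of three independent experiments.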

[20] = tested on: Macrophage; test: Inhibition of IL-1beta release in human THP-1 derived macrophages pretreated with NLRP3 inhibitor MCC950 for 1 hr followed by compound addition and measured after 6 hrs by ELISA and immunoblotting analysis; format: functional, tissue-based
Procedure, shortened: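 Differentiated THP-1 macrophages preincubated 1 h with MCC950 at 0.01, 0.1, 1 and 10 μM. Cells were then stimulated 6 h with compound at 20 μM or with S-LPS at 100 ng/mL. Secreted IL-1β measured by ELISA and by immunoblot of supernatants.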

[21] = target: T1, Toll-like receptor 4/MD-2 (Homo sapiens); test: Binding affinity to NTA sensor chip immobilized recombinant human TLR4/MD2 assessed as dissociation rate kinetics by surface plasmon resonance analysis; format: protein-complex assay; conditions: filed as agonist; procedure, shortened: as §3
[22] = tested on: Mus musculus; test: Immuno-adjuvant activity in C57BL/6 mouse assessed as increase in levels of anti-ova total IgG in sera at 10 ug administered subcutaneously in presence of ovalbumin and measured 21 days post immunization by ELISA; format: functional, organism-based; conditions: dose 10.0 µg, time 21.0 day; procedure, shortened: as §8
[23] = Toxicity in C57BL/6 […] assessed as local response at injection site at 10 ug observed daily for 7 days; conditions: mouse, in vivo, 168 h; dose 10 µg, time 7 day; procedure, shortened: as §6
[24] = tested on: Macrophage; test: Activation of TRIF dependent pathway in human THP-1 derived macrophages assessed as increase in IFNbeta mRNA expression by measuring fold increase measured 2 hrs post treatment by real-time PCR relative to control; conditions: filed as activator
[25] = Toxicity in C57BL/6 […] assessed as state of alertness at 10 ug observed daily for 7 days; conditions: mouse, in vivo, 168 h; dose 10 µg, time 7 day; procedure, shortened: as §6
[26] = target: Nuclear factor NF-kappa-B complex (Homo sapiens) (UniProt Q00653+P19838+Q04206); test: Activation of NF-kappaB in LPS-stimulated HEK-Blue hTLR4 cells assessed as increase in release of SEAP reporter protein level incubated for 18 hrs by QUANTI-blue assay; format: cell-based; conditions: filed as activator; procedure, shortened: as §7
[27] = tested on: Macrophage; test: Activation of TRIF dependent pathway in human THP-1 derived macrophages assessed as increase in IRF3 phosphorylation at 10 uM measured up to 3 hrs by immunoblotting analysis; format: tissue-based; conditions: filed as activator, time hrs <=3
Procedure, shortened: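 Differentiated THP-1 macrophages exposed to compound at 10 μM, alongside S-LPS and R-LPS (100 ng/mL each) and MPLA (1 μg/mL), and collected over a time course. Lysates were immunoblotted for phospho-IRF3 (Ser386) with β-actin as loading control and detected by chemiluminescence.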

[28] = tested on: Macrophage; test: Activation of TRIF dependent pathway in human THP-1 derived macrophages assessed as increase in IFNbeta mRNA expression measured 2 hrs post treatment by real-time PCR; conditions: filed as activator

Myeloid differentiation primary response protein MyD88 (Homo sapiens), sequence (Q99836 whole entry): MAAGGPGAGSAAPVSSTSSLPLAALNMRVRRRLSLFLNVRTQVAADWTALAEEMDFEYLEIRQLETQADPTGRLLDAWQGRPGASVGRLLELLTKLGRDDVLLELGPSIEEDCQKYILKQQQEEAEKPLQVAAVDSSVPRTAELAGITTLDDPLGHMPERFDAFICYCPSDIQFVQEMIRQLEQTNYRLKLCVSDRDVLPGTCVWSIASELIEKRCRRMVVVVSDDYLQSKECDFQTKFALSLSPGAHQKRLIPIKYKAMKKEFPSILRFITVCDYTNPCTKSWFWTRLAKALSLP
NACHT, LRR and PYD domains-containing protein 3 (Homo sapiens), sequence (Q96P20 whole entry, the tested form may be a part): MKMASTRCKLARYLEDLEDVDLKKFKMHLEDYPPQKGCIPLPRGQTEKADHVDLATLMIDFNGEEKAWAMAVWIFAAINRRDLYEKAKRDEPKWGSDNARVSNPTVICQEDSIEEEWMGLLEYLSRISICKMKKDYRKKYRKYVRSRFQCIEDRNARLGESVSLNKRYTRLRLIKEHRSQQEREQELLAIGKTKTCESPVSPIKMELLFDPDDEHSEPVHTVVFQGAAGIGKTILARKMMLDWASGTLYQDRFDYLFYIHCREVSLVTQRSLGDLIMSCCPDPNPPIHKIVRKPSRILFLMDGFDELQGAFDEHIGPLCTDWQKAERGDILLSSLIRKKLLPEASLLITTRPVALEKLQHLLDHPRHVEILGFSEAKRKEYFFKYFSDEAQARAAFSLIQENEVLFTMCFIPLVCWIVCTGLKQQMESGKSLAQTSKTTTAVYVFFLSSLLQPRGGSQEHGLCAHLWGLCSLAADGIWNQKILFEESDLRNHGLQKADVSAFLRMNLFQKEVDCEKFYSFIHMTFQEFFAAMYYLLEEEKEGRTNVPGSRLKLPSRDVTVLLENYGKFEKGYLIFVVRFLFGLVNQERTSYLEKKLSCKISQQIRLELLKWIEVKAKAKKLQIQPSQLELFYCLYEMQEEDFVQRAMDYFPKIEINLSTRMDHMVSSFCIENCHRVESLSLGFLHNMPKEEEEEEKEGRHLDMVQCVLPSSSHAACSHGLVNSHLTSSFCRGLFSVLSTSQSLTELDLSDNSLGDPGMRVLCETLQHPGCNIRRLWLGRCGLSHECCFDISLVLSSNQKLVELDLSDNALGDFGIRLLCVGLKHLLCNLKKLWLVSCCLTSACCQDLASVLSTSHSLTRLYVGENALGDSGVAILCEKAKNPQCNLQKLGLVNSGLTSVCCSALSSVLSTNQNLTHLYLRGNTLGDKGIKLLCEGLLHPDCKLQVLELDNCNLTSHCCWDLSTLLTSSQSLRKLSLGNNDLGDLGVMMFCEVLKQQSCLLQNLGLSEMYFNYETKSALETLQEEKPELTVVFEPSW
Toll-like receptor 4 (Homo sapiens), sequence (O00206 whole entry): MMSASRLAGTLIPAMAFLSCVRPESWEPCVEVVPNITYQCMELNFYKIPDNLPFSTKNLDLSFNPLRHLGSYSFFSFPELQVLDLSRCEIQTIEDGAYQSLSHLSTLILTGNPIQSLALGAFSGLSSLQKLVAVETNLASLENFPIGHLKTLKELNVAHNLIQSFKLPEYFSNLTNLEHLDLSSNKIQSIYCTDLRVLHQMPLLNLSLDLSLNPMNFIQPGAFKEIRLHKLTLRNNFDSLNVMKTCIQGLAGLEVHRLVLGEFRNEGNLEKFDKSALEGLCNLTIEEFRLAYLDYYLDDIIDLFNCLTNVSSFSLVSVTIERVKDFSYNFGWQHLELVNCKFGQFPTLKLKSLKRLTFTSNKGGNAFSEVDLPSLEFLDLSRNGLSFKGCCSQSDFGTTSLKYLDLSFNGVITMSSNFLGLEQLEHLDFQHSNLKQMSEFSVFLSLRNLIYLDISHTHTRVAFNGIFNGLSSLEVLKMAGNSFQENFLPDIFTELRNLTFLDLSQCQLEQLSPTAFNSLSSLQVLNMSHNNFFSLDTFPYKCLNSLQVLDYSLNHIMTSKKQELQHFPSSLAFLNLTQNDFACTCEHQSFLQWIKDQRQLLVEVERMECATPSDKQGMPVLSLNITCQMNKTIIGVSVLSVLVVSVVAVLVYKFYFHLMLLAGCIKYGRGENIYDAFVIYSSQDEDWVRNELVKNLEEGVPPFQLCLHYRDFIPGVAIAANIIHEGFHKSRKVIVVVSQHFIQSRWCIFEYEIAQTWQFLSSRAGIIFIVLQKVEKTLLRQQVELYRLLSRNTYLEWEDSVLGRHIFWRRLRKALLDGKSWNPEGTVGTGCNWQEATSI
Toll-like receptor 2 (Homo sapiens), sequence (O60603 whole entry): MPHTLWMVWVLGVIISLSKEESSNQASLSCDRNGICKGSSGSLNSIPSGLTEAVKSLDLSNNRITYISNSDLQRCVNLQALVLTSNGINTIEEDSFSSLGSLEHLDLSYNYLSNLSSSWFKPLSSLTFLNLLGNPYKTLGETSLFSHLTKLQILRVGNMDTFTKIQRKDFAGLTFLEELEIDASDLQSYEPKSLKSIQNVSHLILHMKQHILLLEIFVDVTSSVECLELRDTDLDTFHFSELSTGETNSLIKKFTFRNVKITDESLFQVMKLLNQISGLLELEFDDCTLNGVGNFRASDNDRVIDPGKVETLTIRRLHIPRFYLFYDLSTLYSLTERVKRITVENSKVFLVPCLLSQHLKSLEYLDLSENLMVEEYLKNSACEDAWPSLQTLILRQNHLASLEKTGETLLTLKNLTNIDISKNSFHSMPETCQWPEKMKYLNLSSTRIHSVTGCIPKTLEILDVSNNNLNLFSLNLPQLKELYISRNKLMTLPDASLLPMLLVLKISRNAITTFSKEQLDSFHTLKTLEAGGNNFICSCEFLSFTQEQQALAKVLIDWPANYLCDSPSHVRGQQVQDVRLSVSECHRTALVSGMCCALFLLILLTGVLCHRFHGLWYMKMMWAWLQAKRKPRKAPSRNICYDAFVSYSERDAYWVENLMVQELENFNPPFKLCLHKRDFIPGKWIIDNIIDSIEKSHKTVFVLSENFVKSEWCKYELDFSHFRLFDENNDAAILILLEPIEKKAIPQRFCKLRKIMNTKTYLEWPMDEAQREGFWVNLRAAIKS

Which results are given for `CCCCCCCCCCCC(=O)N[C@H]1[C@@H](OP(=O)([O-])[O-])O[C@H](CO)[C@@H](OC(=O)CCCCCCCCCCC)[C@@H]1OC(=O)CCCCCCCCCCC.[Na+].[Na+]`?
Activity [1]: Active; Activity [2]: Active; Rmax [3]: 29.1 RU; Activity [4]: Active; Activity [5]: Active; Activity [6]: Active; Activity [7]: Non-Toxic; Activity [8]: inactive; Activity [9]: Active; Activity [10]: Active; Activity [11]: Active; Activity [12]: Active; Activity [13]: Dose-Dependent Effect; Activity [14]: inactive; Ka [15]: 9.15 10^2/Ms; Activity [16]: Active; Activity [17]: Active; Activity [18]: Active; Activity [19]: inactive; inhibition [20]: Dose-Dependent Effect; Kdiss [21]: 5.19 10^-4/s; Activity [22]: Active; Activity [23]: Non-Toxic; fold change (FC) [24]: 20; Activity [25]: Non-Toxic; Activity [26]: Dose-Dependent Effect; Activity [27]: Active; Activity [28]: Active
